Source: PubChem (Broad Institute)
INS-1E_ATP_HTS – protection of INS-1E cells from cytokine death, primary screen, ATP luminescence, single point. protection from cytokine-induced ATP loss, % at 10 µM. INS-1E cytokine-induced death, 48 h; normalised: neutral wells 0, positive control 100. AID 488910, 2010. 20,000 tested, 0.1% active;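 active means mean replicate protection from cytokine-induced ATP loss at least 50% and at least 75% of replicates each reaching 50%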
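Assay system: INS-1E rat insulinoma cells. Amount: 8000 cells per well. Medium: phenol-red-free RPMI with 5% fetal bovine serum. Reagent: IL-1β, TNF-α and IFN-γ cytokine mix. Doses: one compound concentration, pin transfer. Schedule: 48 h co-treatment, 10 min post-lysis read. Detection: CellTiter-Glo luminescence measuring cellular ATP.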
T_cruzi_intra – inhibitors of intracellular Trypanosoma cruzi, primary screen, cell-based, plate reader, single point, set 2. intracellular Trypanosoma cruzi in host cells. activity score (inhibition), % at 5.01 µM. 22,000 tested, 4.9% active. AID 651903, 2012; in the data active means activity score above about 55%;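 further: parasites and compound incubated about four days before reading; 0% = median of neutral control wells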
A1_apoptosis_2 – A1 inhibitors via caspase activation, primary screen, cell-based, luminescence, HTS, two replicates; MEF A1-2A-BIM cells, caspase-Glo luminescence, 3 h; percent of clofoctol response, DMSO zero; caspase activation, % (test concentration not listed); 24,000 tested, under 10 active; AID 2465, 2010; in the data active means caspase activation above about 5.9%
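System: mouse embryonic fibroblasts co-expressing A1 and BIM (A1-2A-BIM), primed for A1 dependence; amount: 2500 cells/well; doses: 50 nL pinned compound; schedule: cells settled overnight, compound exposure 3 h at 37 °C, 5% CO2; detection: Caspase-Glo 3/7 luminescence, 1 h at room temperature; read-out: Caspase-3/7 activation, seen as rise in luminescence signal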
An asterisk follows results filed as active; u = inconclusive; x = no result shown. Many of the other results were omitted from the sample, so hits are more common in it than they were.

SMILES INS-1E_ATP_HTS T_cruzi_intra A1_apoptosis_2
C[C@@H]1CN([C@@H](C)CO)C(=O)Cc2cc(NC(=O)Cc3cn(C)c4ccccc34)ccc2O[C@@H]1CN(C)Cc1ccncc1 -9 65* 0
COc1cccc(S(=O)(=O)N(C)C[C@@H]2Oc3ncc(C#Cc4ccccc4)cc3C(=O)N([C@H](C)CO)C[C@@H]2C)c1 x 62* -1
C[C@H](CO)N1C[C@H](C)[C@H](CN(C)S(=O)(=O)c2cccc(F)c2)Oc2ncc(C#Cc3cccc(F)c3)cc2C1=O x 51 x
COc1ccc(S(=O)(=O)Nc2ccc3c(c2)CC(=O)N([C@H](C)CO)C[C@H](C)[C@H](CN(C)S(=O)(=O)c2ccc(C)cc2)O3)cc1 -2 21 -1
C[C@H](CO)N1C[C@H](C)[C@H](CN(C)C(=O)Nc2ccc(F)cc2)Oc2c(NC(=O)C3CCOCC3)cccc2C1=O 2 -21 0
C[C@H]1CN([C@@H](C)CO)C(=O)Cc2cc(NC(=O)Nc3ccc(F)cc3)ccc2O[C@H]1CN(C)Cc1ccc(-c2ccccc2)cc1 -44 22 1
COc1ccc(NC(=O)Nc2ccc3c(c2)C(=O)N([C@H](C)CO)C[C@@H](C)[C@@H](CN(C)Cc2ccc4c(c2)OCO4)OCCCC[C@H](C)O3)cc1 x x -2
Cc1ccc(S(=O)(=O)Nc2ccc3c(c2)CC(=O)N([C@@H](C)CO)C[C@@H](C)[C@@H](CN(C)Cc2ccc4c(c2)OCO4)O3)cc1 -3 27 -2
C[C@@H]1CN([C@@H](C)CO)C(=O)c2cc(NC(=O)Nc3cccc4ccccc34)ccc2O[C@H]1CN(C)Cc1ccccc1 -15 u x
Cc1ccc(S(=O)(=O)N(C)C[C@@H]2Oc3ccc(NC(=O)Nc4ccc(C(F)(F)F)cc4)cc3C(=O)N([C@H](C)CO)C[C@@H]2C)cc1 -58 26 -1
COc1ccc(CN(C)C[C@H]2Oc3c(NC(=O)c4ccncc4)cccc3C(=O)N([C@@H](C)CO)C[C@@H]2C)cc1 -2 83* -2
C[C@@H]1CN([C@@H](C)CO)C(=O)Cc2cc(NC(=O)c3ccncc3)ccc2O[C@@H]1CN(C)C(=O)Nc1ccc(F)cc1 10 -12 0
C[C@H](CO)N1C[C@H](C)[C@@H](CN(C)C(=O)Nc2ccc(C(F)(F)F)cc2)Oc2c(NC(=O)c3nc4ccccc4s3)cccc2C1=O -11 58* -1
COc1ccc(S(=O)(=O)N(C)C[C@@H]2Oc3ncc(-c4cc5ccccc5o4)cc3C(=O)N([C@H](C)CO)C[C@@H]2C)cc1 -15 47 0
C[C@@H]1CN([C@@H](C)CO)C(=O)c2cc(NS(=O)(=O)c3ccccc3)ccc2O[C@@H]1CN(C)Cc1ccc(C(F)(F)F)cc1 -7 5 x
C[C@@H]1CN([C@@H](C)CO)C(=O)Cc2cc(NS(=O)(=O)c3ccc(Cl)cc3)ccc2O[C@H]1CN(C)Cc1ccccc1 x x 0
CCCN(C)C[C@@H]1Oc2ncc(-c3cc4ccccc4o3)cc2C(=O)N([C@H](C)CO)C[C@@H]1C x u 1
CNC[C@@H]1OCCCC[C@@H](C)Oc2ccc(NS(=O)(=O)c3c(C)noc3C)cc2C(=O)N([C@H](C)CO)C[C@H]1C x x 1
Cc1ccc(S(=O)(=O)Nc2ccc3c(c2)CC(=O)N([C@@H](C)CO)C[C@@H](C)[C@@H](CN(C)Cc2ccc(Cl)c(Cl)c2)O3)cc1 -30 59* 1
C[C@H](CO)N1C[C@H](C)[C@H](CN(C)Cc2cccc(C(F)(F)F)c2)Oc2ncc(C#Cc3ccccc3)cc2C1=O x 84* 1
Cc1noc(C)c1NC(=O)Nc1cccc2c1O[C@H](CN(C)Cc1ccccc1)[C@H](C)CN([C@@H](C)CO)C2=O 6 -21 0
C[C@H](CO)N1C[C@H](C)[C@H](CN(C)CC2CCCCC2)Oc2ccc(NC(=O)Nc3ccccc3)cc2C1=O -9 -3 x
COc1cccc(S(=O)(=O)N(C)C[C@@H]2Oc3ncc(-c4cccc(C(F)(F)F)c4)cc3C(=O)N([C@H](C)CO)C[C@@H]2C)c1 x 57* x
Cc1ccc(S(=O)(=O)Nc2ccc3c(c2)CC(=O)N([C@H](C)CO)C[C@@H](C)[C@H](CN(C)Cc2ccc(Cl)c(Cl)c2)O3)cc1 2 65* x
COc1ccc(CN(C)C[C@@H]2Oc3ccc(NS(=O)(=O)c4ccc(Cl)cc4)cc3CC(=O)N([C@H](C)CO)C[C@@H]2C)cc1 -1 27 0
SMILES INS-1E_ATP_HTS T_cruzi_intra A1_apoptosis_2
C[C@H]1CN([C@@H](C)CO)C(=O)Cc2cc(NC(=O)Cc3ccccc3)ccc2O[C@@H]1CN(C)Cc1ccc(Oc2ccccc2)cc1 -30 63* x
C[C@H](CO)N1C[C@H](C)[C@H](CN(C)S(=O)(=O)c2ccccc2F)OCc2cnnn2CCCC1=O x 5 1
COc1ccc(CN(C)C[C@H]2Oc3ccc(NC(=O)Nc4cccc5ccccc45)cc3CC(=O)N([C@@H](C)CO)C[C@@H]2C)cc1 x x -1
COc1ccc(S(=O)(=O)N(C)C[C@@H]2Oc3ccc(NS(=O)(=O)c4ccccc4)cc3CC(=O)N([C@H](C)CO)C[C@H]2C)cc1 11 -15 1
C[C@H]1CCCCO[C@H](CN(C)CC2CCCCC2)[C@@H](C)CN([C@@H](C)CO)C(=O)c2cc(NS(C)(=O)=O)ccc2O1 x x 0
COc1ccc(S(=O)(=O)N(C)C[C@H]2Oc3c(NC(=O)Nc4ccc(C(F)(F)F)cc4)cccc3C(=O)N([C@@H](C)CO)C[C@@H]2C)cc1 -39 70* -1
Cc1ccc(S(=O)(=O)N(C)C[C@@H]2OCCCC[C@H](C)Oc3ccc(NS(=O)(=O)c4ccc(F)cc4)cc3C(=O)N([C@@H](C)CO)C[C@H]2C)cc1 x x -1
CC(C)NC(=O)N(C)C[C@H]1Oc2ccc(NC(=O)Nc3ccc(F)cc3)cc2CC(=O)N([C@H](C)CO)C[C@H]1C 9 -37 0
C[C@H](CO)N1C[C@H](C)[C@@H](CN(C)Cc2ccc(C(=O)Nc3ccccc3N)cc2)Oc2ccc(NC(=O)Cn3cnnn3)cc2C1=O -11 69* x
CC(C)NC(=O)Nc1ccc2c(c1)CC(=O)N([C@@H](C)CO)C[C@H](C)[C@H](CN(C)C(=O)Nc1cccc3ccccc13)O2 4 -17 0
Cc1noc(C)c1S(=O)(=O)Nc1ccc2c(c1)CC(=O)N([C@H](C)CO)C[C@@H](C)[C@@H](CN(C)Cc1ccc(Oc3ccccc3)cc1)O2 13 67* 0
C[C@H]1CN([C@@H](C)CO)C(=O)Cc2cc(NS(=O)(=O)c3ccc(F)cc3)ccc2O[C@@H]1CN(C)Cc1ccc(-c2ccccc2)cc1 -19 71* 0
Cc1ccc(S(=O)(=O)N(C)C[C@@H]2Oc3ccc(NC(=O)Nc4cccc5ccccc45)cc3CC(=O)N([C@@H](C)CO)C[C@@H]2C)cc1 -15 -6 x
